The nature of data set [1]: Metal chelating activity assessed as compound-Fe2+ complex formation after 10 mins by UV-Vis spectrophotometer. It counts as physicochemical. The method in brief: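 Fe2+ chelation by modified Minotti–Aust method. Compounds 5–100 μM with Fe2+ 120 μM (final), 37°C 10 min, then 1,10-phenanthroline (0.25% w/v) added and A510 read. Methanol serves as control, BHT as reference chelator. % chelation = (A control − A sample)/A control × 100; EC50 derived. Mean ± SEM, n=3 in duplicate.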

A short description of data set [2]: Antioxidant activity assessed as inhibition of Fe2+-induced thiobarbituric acid reactive substance formation in phospholipids extracted from egg yolk by measuring malondialdehyde levels per mg of triglycerides at 100 uM after 1 hr by UV-Vis spectrophotometric method (reference value: 8.17 +/- 0.32 nmol). It counts as functional. The method, boiled down:
(§1)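 Egg-yolk phospholipids (isopropanol/water extract, pellet resuspended; 1 mg/mL triglycerides) incubated with or without fresh FeSO4 100 μM plus compound in 0.05 M potassium phosphate pH 7.5, 37°C 1 h. Acetic acid (pH 3.4) and 0.6% TBA added, 97°C 1 h, n-butanol extraction, A532 against MDA standard. Reported as nmol MDA/mg triglycerides. Mean ± SEM, n=3 in duplicate.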

The next data set has as its target Acetylcholinesterase (Electrophorus electricus, UniProt O42275). The data set can be described thus: Inhibition of electric eel AChE using acetylthiocholine iodide as substrate preincubated for 15 mins followed by substrate addition measured every 15 secs for 5 to 10 mins by Ellman's method.
The nature of data set [3]: Antioxidant activity assessed as inhibition of Fe2+-induced thiobarbituric acid reactive substance formation in phospholipids extracted from egg yolk after 1 hr by UV-Vis spectrophotometric method. It counts as functional. The method, boiled down:
as §1

The values that follow come from ChEMBL document CHEMBL3860085, “Synthesis and evaluation of dihydropyrimidinone-derived selenoesters as multi-targeted directed compounds against Alzheimer's disease” (Bioorg Med Chem, 2016).

Chain of Acetylcholinesterase (O42275 whole entry): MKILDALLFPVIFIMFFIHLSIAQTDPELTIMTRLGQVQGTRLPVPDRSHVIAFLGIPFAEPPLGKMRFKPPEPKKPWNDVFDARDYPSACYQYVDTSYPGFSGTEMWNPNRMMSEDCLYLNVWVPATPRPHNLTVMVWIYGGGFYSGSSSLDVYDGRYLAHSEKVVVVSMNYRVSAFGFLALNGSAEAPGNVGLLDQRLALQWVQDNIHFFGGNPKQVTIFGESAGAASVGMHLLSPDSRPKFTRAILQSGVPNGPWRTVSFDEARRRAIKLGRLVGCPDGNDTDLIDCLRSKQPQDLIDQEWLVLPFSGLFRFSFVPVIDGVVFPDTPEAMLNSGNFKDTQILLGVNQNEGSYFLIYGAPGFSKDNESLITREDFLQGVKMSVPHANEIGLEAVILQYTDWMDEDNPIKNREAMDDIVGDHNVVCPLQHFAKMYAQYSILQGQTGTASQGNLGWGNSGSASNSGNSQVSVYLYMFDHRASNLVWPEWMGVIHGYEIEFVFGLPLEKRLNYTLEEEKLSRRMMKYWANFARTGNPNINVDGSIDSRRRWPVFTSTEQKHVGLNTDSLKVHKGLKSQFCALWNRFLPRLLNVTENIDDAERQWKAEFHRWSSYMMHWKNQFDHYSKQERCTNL

As to `CCOC(=O)C1=C(C[Se]C(=O)c2ccc(C)cc2)NC(=O)NC1c1cccc([N+](=O)[O-])c1` (stereo not given), in data set [1], the EC50 was 24.5 µM. Also, the MDA level in data set [2] came to 1.51 nmol.

For the molecule `CCOC(=O)C1=C(C[Se]C(=O)c2ccc(C)cc2)N(C)C(=O)NC1c1cccc([N+](=O)[O-])c1` (stereo not given), the EC50 in data set [1] is 32.8 µM. Further, in data set [2], the MDA level turned out to be 2.29 nmol.

Take `CCOC(=O)C1=C(C[Se]C(=O)c2ccc(C)cc2)NC(=O)NC1c1cccc2ccccc12` (stereo not given): the EC50 in data set [1] is 35.5 µM. The MDA level in data set [2] was 1.96 nmol.

For `CCOC(=O)C1=C(C[Se]C(=O)c2ccc(C)cc2)NC(=O)NC1c1ccc(N(C)C)cc1` (stereo not given), the EC50 in data set [1] was 29.6 µM. Moreover, in data set [2], the MDA level came out at 3.96 nmol.

In the case of `CCOC(=O)C1=C(C[Se]C(C)=O)NC(=O)NC1c1ccccc1` (stereo not given), the EC50 in data set [1] was found to be 41.2 µM. Besides, the MDA level in data set [2] stood at 5.1 nmol. This molecule also had an IC50 against Acetylcholinesterase of 14.2 µM.

On to `Cc1ccc(C(=O)[Se]Cc2ccccc2)cc1`, for which the EC50 in data set [1] stood at 22.4 µM. Further, in data set [2], the MDA level worked out at 1.23 nmol. The molecule further had an IC50 against Acetylcholinesterase of 12.9 µM.

As to `CCOC(=O)C1=C(C[Se]C(=O)c2cccc(C(=O)[Se]CC3=C(C(=O)OCC)C(c4ccccc4)NC(=O)N3)c2)NC(=O)NC1c1ccccc1` (stereo not given), the EC50 in data set [1] was 29.9 µM. Besides, the MDA level in data set [2] came to 3.99 nmol. This molecule returned a half-maximal inhibitory concentration (IC50) on Acetylcholinesterase of 10.6 µM.

In the case of `CCOC(=O)C1=C(CSC(=O)c2ccc(C)cc2)NC(=O)NC1c1ccccc1` (stereo not given), the EC50 in data set [1] stood at 20.2 µM. In addition, in data set [2], the MDA level came to 3.14 nmol. For the same molecule, half-maximal inhibition against Acetylcholinesterase (IC50) was put at 11.7 µM.

As to `CCOC(=O)C1=C(C[Se]C(=O)c2ccc(C)cc2)NC(=O)NC1c1ccccc1` (stereo not given), the EC50 in data set [1] amounted to 10.5 µM. Moreover, the Activity result in data set [3] was “Dose-dependent effect”. For the same molecule, the MDA level in data set [2] was determined as 0.46 nmol. The molecule further displayed an IC50 against Acetylcholinesterase of 7.21 µM.

Regarding `Cc1cc(C(C)(C)C)c(O)c(C(C)(C)C)c1` [BUTYLATED HYDROXYTOLUENE], the EC50 in data set [1] turned out to be 23.3 µM.

As for `O=c1c2ccccc2[se]n1-c1ccccc1`, the MDA level in data set [2] turned out to be 3.22 nmol.

In the case of `c1ccc([Se][Se]c2ccccc2)cc1`, the MDA level in data set [2] worked out at 2.41 nmol.

As for `CCOC(=O)C1=C(C[Se]C(=O)c2ccc(C)cc2)NC(=O)NC1c1ccc(O)c(OC)c1` (stereo not given), the EC50 in data set [1] was found to be 8.1 µM. For the same molecule, the Activity entry in data set [3] was “Dose-dependent effect”. For the same molecule, the MDA level in data set [2] was found to be 0.68 nmol. The molecule further came in with a half-maximal inhibitory concentration (IC50) on Acetylcholinesterase of 13.6 µM.

Regarding `CCOC(=O)C1=C(C[Se]C(=O)c2ccc(C)cc2)NC(=O)NC1c1ccc(C)cc1` (stereo not given), the EC50 in data set [1] was determined as 21.2 µM. Further, the Activity entry in data set [3] was “Dose-dependent effect”. In addition, in data set [2], the MDA level came out at 0.87 nmol.

In the case of `CCOC(=O)C1=C(C)NC(=O)NC1c1ccccc1` (stereo not given), in data set [1], the EC50 was determined as 15.8 µM. The MDA level in data set [2] came to 3.03 nmol. The molecule further had a half-inhibitory concentration (IC50) against Acetylcholinesterase of 9.23 µM.

Consider `CCOC(=O)C1=C(C[Se]C(=O)c2ccc(C)cc2)NC(=O)NC1c1ccc(OC)cc1` (stereo not given), for which the EC50 in data set [1] worked out at 22.4 µM. The Activity entry in data set [3] was “Dose-dependent effect”. The MDA level in data set [2] turned out to be 0.77 nmol.
